Key:
[1] = Drug concentration in ICR mouse plasma at 10 mg/kg, po measured after 3 hrs; format: ADME, organism-based
Summary of the method: (§1)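 Mice given a single 10 mg/kg dose by oral gavage, 3 mice per time point. Plasma drug levels measured at 1, 3, 6 and 24 h; mean ± SD reported.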

[2] = molecular target: T1, Androgen receptor (Homo sapiens) (UniProt P10275); test: Induction of androgen receptor degradation in human VCaP cells at 0.1 uM after 24 hrs by Western blotting analysis relative to control; format: cell-based
T1 sequence (whole entry): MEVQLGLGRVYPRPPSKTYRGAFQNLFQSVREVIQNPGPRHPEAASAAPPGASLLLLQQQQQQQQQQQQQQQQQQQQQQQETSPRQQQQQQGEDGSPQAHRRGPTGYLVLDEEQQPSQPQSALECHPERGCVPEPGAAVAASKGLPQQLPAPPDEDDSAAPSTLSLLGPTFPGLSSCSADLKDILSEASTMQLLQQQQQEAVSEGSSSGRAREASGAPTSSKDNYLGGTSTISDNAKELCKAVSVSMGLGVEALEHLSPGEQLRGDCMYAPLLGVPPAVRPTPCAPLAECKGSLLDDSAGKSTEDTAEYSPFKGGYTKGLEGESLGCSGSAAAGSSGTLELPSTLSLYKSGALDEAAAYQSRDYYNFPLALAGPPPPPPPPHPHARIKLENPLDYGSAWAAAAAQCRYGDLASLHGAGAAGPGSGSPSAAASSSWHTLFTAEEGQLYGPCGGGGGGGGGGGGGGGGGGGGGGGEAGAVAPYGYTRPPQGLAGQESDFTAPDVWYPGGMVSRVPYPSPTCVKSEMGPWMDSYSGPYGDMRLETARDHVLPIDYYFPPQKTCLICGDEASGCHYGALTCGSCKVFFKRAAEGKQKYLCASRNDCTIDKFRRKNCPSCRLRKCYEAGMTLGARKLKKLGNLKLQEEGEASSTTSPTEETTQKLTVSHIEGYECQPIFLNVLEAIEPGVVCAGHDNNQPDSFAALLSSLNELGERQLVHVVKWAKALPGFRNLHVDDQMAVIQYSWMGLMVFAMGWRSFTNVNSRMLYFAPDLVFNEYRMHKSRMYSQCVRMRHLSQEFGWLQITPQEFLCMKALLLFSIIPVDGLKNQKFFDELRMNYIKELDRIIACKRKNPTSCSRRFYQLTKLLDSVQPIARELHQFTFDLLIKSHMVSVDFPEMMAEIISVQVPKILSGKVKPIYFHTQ
Summary of the method: (§2)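 VCaP cells treated for 24 h at 10, 100 or 1000 nM. AR protein measured by Western blotting.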

[3] = Drug concentration in ICR mouse plasma at 10 mg/kg, po measured after 6 hrs; format: ADME, organism-based; summary of the method: as §1
[4] = molecular target: T1, Androgen receptor (Homo sapiens); test: Induction of androgen receptor degradation in human VCaP cells at 0.01 uM after 24 hrs by Western blotting analysis relative to control; format: cell-based; summary of the method: as §2
[5] = molecular target: T1, Androgen receptor (Homo sapiens); test: Induction of androgen receptor degradation in human VCaP cells at 1 uM after 24 hrs by Western blotting analysis relative to control; format: cell-based; summary of the method: as §2
[6] = Drug concentration in ICR mouse plasma at 10 mg/kg, po measured after 1 hr; format: ADME, organism-based; summary of the method: as §1

SMILES	concentration at 3 h [1]	Activity [2]	concentration at 6 h [3]	Activity [4]	Activity [5]	concentration at 1 h [6]
C[C@H]1CC2(CCN(c3ccc(C(=O)N4CCN(C5CN(c6ccc7c(c6)C(=O)N(C6CCC(=O)NC6=O)C7=O)C5)CC4)cc3)CC2)CN1c1cnc(C#N)c(C(F)(F)F)c1 (stereo partly drawn)	678 ng/mL	> 95%	451 ng/mL	> 90%	> 95%	571 ng/mL
C[C@@H]1CC2(CCN(c3ccc(C(=O)N4CCN(C5CN(c6ccc7c(c6)C(=O)N(C6CCC(=O)NC6=O)C7=O)C5)CC4)cc3)CC2)CN1c1ccc(C#N)c(Cl)c1 (stereo partly drawn)	–	93%	–	66%	> 95%	–
C[C@H]1CC2(CCN(c3ccc(C(=O)N4CCN(C5CN(c6ccc7c(c6)C(=O)N(C6CCC(=O)NC6=O)C7=O)C5)CC4)cc3)CC2)CN1c1ccc(C#N)c(C(F)F)c1 (stereo partly drawn)	–	> 95%	–	> 90%	> 95%	–
N#Cc1ccc(N2CCC3(CCN(c4ccc(C(=O)N5CCCN(C6CCN(c7ccc8c(c7)C(=O)N(C7CCC(=O)NC7=O)C8=O)CC6)CCC5)cc4)CC3)C2)cc1Cl (stereo not drawn)	–	54%	–	< 5%	54%	–
N#Cc1ccc(N2CCC3(CCN(c4ccc(C(=O)N5CCC(N6CCN(c7ccc8c(c7)C(=O)N(C7CCC(=O)NC7=O)C8=O)CC6)CC5)cc4)CC3)C2)cc1Cl (stereo not drawn)	–	20%	–	37%	> 95%	–
N#Cc1ccc(N2CCC3(CCN(C(=O)c4ccc(C(=O)N5CCN(CC6CCN(c7ccc8c(c7)C(=O)N(C7CCC(=O)NC7=O)C8=O)CC6)CC5)cc4)CC3)C2)cc1Cl (stereo not drawn)	–	< 5%	–	< 5%	33%	–
N#Cc1ccc(N2CCC3(CCN(c4ccc(C(=O)N5CCN(CC6CN(c7ccc8c(c7)C(=O)N(C7CCC(=O)NC7=O)C8=O)C6)CC5)cc4)CC3)C2)cc1Cl (stereo not drawn)	–	81%	–	30%	85%	–
C[C@H]1CC2(CCN(c3ccc(C(=O)N4C[C@@H]5C[C@H]4CN5C4CN(c5ccc6c(c5)C(=O)N(C5CCC(=O)NC5=O)C6=O)C4)cc3)CC2)CN1c1ccc(C#N)c(Cl)c1 (stereo partly drawn)	–	> 95%	–	> 90%	> 95%	–
C[C@H]1CC2(CCN(c3ccc(C(=O)N4CCC(N5CCN(c6ccc7c(c6)C(=O)N(C6CCC(=O)NC6=O)C7=O)CC5)CC4)cc3)CC2)CN1c1ccc(C#N)c(Cl)c1 (stereo partly drawn)	–	> 95%	–	78%	> 95%	–
C[C@H]1CC2(CCN(c3ccc(C(=O)N4CCN(C5CN(c6ccc7c(c6)C(=O)N(C6CCC(=O)NC6=O)C7=O)C5)CC4)cc3)CC2)CN1c1ccc(C#N)c(C(F)(F)F)c1 (stereo partly drawn)	56 ng/mL	> 95%	29 ng/mL	> 90%	> 95%	31 ng/mL
C[C@H]1N(c2ccc(C#N)c(Cl)c2)CCC12CCN(c1ccc(C(=O)N3CCN(C4CN(c5ccc6c(c5)C(=O)N(C5CCC(=O)NC5=O)C6=O)C4)CC3)cc1)CC2 (stereo partly drawn)	–	68%	–	46%	91%	–
C[C@H]1CC2(CCN(c3ccc(C(=O)N4CCN(C5CN(c6ccc7c(c6)C(=O)N(C6CCC(=O)NC6=O)C7=O)C5)CC4)cc3)CC2)CN1c1ccc(C#N)c(F)c1 (stereo partly drawn)	146 ng/mL	> 95%	91 ng/mL	> 90%	> 95%	134 ng/mL
N#Cc1ccc(N2CCC3(CCN(c4ccc(C(=O)N5CC6(C5)CN(C5CCN(c7ccc8c(c7)C(=O)N(C7CCC(=O)NC7=O)C8=O)CC5)C6)cc4)CC3)C2)cc1Cl (stereo not drawn)	–	46%	–	< 5%	73%	–
C[C@H]1CC2(CCN(c3ccc(C(=O)N4C[C@H]5C[C@@H]4CN5C4CN(c5ccc6c(c5)C(=O)N(C5CCC(=O)NC5=O)C6=O)C4)cc3)CC2)CN1c1ccc(C#N)c(Cl)c1 (stereo partly drawn)	–	93%	–	54%	95%	–
C[C@H]1CC2(CCN(c3ccc(C(=O)N4CCN(C5CCN(c6ccc7c(c6)C(=O)N(C6CCC(=O)NC6=O)C7=O)CC5)CC4)cc3)CC2)CN1c1ccc(C#N)c(Cl)c1 (stereo partly drawn)	208 ng/mL	> 95%	104 ng/mL	> 90%	> 95%	238 ng/mL
N#Cc1ccc(N2CCC3(CCN(c4ccc(C(=O)N5CCN(CC6CCN(c7ccc8c(c7)C(=O)N(C7CCC(=O)NC7=O)C8=O)CC6)CC5)cc4)CC3)C2)cc1Cl (stereo not drawn)	–	80%	–	24%	> 95%	–

SMILES	concentration at 3 h [1]	Activity [2]	concentration at 6 h [3]	Activity [4]	Activity [5]	concentration at 1 h [6]
N#Cc1ccc(N2CCC3(CCN(c4ccc(C(=O)N5CCCN(C6CCN(c7ccc8c(c7)C(=O)N(C7CCC(=O)NC7=O)C8=O)CC6)CC5)cc4)CC3)C2)cc1Cl (stereo not drawn)	–	80%	–	45%	92%	–
N#Cc1ccc(N2CCC3(CCN(c4ccc(C(=O)N5CC6(C5)CN(C5CN(c7ccc8c(c7)C(=O)N(C7CCC(=O)NC7=O)C8=O)C5)C6)cc4)CC3)C2)cc1Cl (stereo not drawn)	–	62%	–	22%	81%	–
C[C@H]1CC2(CCN(c3ccc(C(=O)N4CCN(C5(C#N)CN(c6ccc7c(c6)C(=O)N(C6CCC(=O)NC6=O)C7=O)C5)CC4)cc3)CC2)CN1c1ccc(C#N)c(Cl)c1 (stereo partly drawn)	–	93%	–	81%	88%	–
C[C@H]1CC2(CCN(c3ccc(C(=O)N4CC(N5CCN(c6ccc7c(c6)C(=O)N(C6CCC(=O)NC6=O)C7=O)CC5)C4)cc3)CC2)CN1c1ccc(C#N)c(Cl)c1 (stereo partly drawn)	–	> 95%	–	> 90%	> 95%	–
C[C@@H]1N(c2ccc(C#N)c(Cl)c2)CCC12CCN(c1ccc(C(=O)N3CCN(C4CN(c5ccc6c(c5)C(=O)N(C5CCC(=O)NC5=O)C6=O)C4)CC3)cc1)CC2 (stereo partly drawn)	–	> 95%	–	84%	> 95%	–
N#Cc1ccc(N2CCC3(CCN(c4ccc(C(=O)N5CCCN(C6CN(c7ccc8c(c7)C(=O)N(C7CCC(=O)NC7=O)C8=O)C6)CC5)cc4)CC3)C2)cc1Cl (stereo not drawn)	–	70%	–	39%	87%	–
C[C@H]1CC2(CCN(c3ccc(C(=O)N4CCC(CN5CCN(c6ccc7c(c6)C(=O)N(C6CCC(=O)NC6=O)C7=O)CC5)CC4)cc3)CC2)CN1c1ccc(C#N)c(Cl)c1 (stereo partly drawn)	–	> 95%	–	81%	> 95%	–
N#Cc1ccc(N2CCC3(CCN(C(=O)c4ccc(N5CCN(C6CCN(c7ccc8c(c7)C(=O)N(C7CCC(=O)NC7=O)C8=O)CC6)CC5)cc4)CC3)C2)cc1Cl (stereo not drawn)	–	43%	–	< 5%	56%	–
C[C@H]1CC2(CCN(c3ccc(C(=O)N4CCC(C5CN(c6ccc7c(c6)C(=O)N(C6CCC(=O)NC6=O)C7=O)C5)CC4)cc3)CC2)CN1c1ccc(C#N)c(Cl)c1 (stereo partly drawn)	–	64%	–	12%	92%	–
C[C@H]1CC2(CCN(c3ccc(C(=O)N4CCN(CC5CCN(c6ccc7c(c6)C(=O)N(C6CCC(=O)NC6=O)C7=O)CC5)CC4)cc3)CC2)CN1c1ccc(C#N)c(Cl)c1 (stereo partly drawn)	–	> 95%	–	> 90%	> 95%	–
N#Cc1ccc(N2CCC3(CCN(c4ccc(C(=O)N5CC6CC(C5)CN(C5CCN(c7ccc8c(c7)C(=O)N(C7CCC(=O)NC7=O)C8=O)CC5)C6)cc4)CC3)C2)cc1Cl (stereo not drawn)	–	80%	–	23%	90%	–
C[C@H]1CC2(CCN(c3ccc(C(=O)N4CCN(CC5CN(c6ccc7c(c6)C(=O)N(C6CCC(=O)NC6=O)C7=O)C5)CC4)cc3)CC2)CN1c1ccc(C#N)c(Cl)c1 (stereo partly drawn)	–	> 95%	–	> 90%	> 95%	–
C[C@H]1CC2(CCN(c3ccc(C(=O)N4CC5(C4)CN(c4ccc6c(c4)C(=O)N(C4CCC(=O)NC4=O)C6=O)C5)cc3)CC2)CN1c1ccc(C#N)c(Cl)c1 (stereo partly drawn)	–	> 95%	–	79%	> 95%	–
N#Cc1ccc(N2CCC3(CCN(c4ccc(C(=O)N5CCN(C6CCN(c7ccc8c(c7)C(=O)N(C7CCC(=O)NC7=O)C8=O)CC6)CC5)cc4)CC3)C2)cc1Cl (stereo not drawn)	–	74%	–	24%	95%	–
N#Cc1ccc(N2CCC3(CCN(c4ccc(C(=O)N5CCC6(C5)CN(C5CCN(c7ccc8c(c7)C(=O)N(C7CCC(=O)NC7=O)C8=O)CC5)C6)cc4)CC3)C2)cc1Cl (stereo not drawn)	–	60%	–	20%	82%	–
N#Cc1ccc(N2CCC3(CCN(c4ccc(C(=O)N5CCN(C6CN(c7ccc8c(c7)C(=O)N(C7CCC(=O)NC7=O)C8=O)C6)CC5)cc4)CC3)C2)cc1Cl (stereo not drawn)	–	> 95%	–	78%	> 95%	–

Reference: ChEMBL document CHEMBL5331127, “Discovery of ARD-2051 as a Potent and Orally Efficacious Proteolysis Targeting Chimera (PROTAC) Degrader of Androgen Receptor for the Treatment of Advanced Prostate Cancer” (J Med Chem, 2023)
